ChEMBL document CHEMBL1132302, “Identification of pharmacokinetically stable 3, 10-dibromo-8-chlorobenzocycloheptapyridine farnesyl protein transferase inhibitors with potent enzyme and cellular activities” (J Med Chem, 1999)

Key:
[1] = test system: NIH-3T3 (Mus musculus); test: inhibition of tumor colony formation in soft agar
[2] = target: T1, Protein farnesyltransferase (Homo sapiens, UniProt P49354+P49356); test: Effect on Ras processing in Cos-1 monkey kidney cells expressing either H-Ras-Val 12-CVLS or H-Ras-Val12.; format: functional, cell-based, Cercopithecidae
Outline: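 Ras processing was tested in Cos-1 monkey kidney cells transiently expressing H-Ras-Val12-CVLS or H-Ras-Val12. IC50 values are single-point determinations.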

[3] = target: T1, Protein farnesyltransferase; test: Inhibitory activity against Hras Farnesyltransferase (FPT).; format: protein-complex assay
[4] = (§1) Area under curve was determined using 20%aqueous hydroxypropyl-beta-cyclodextrin (HPbetaCD) as vehicle. Compound was administered intravenously to nude mice at a dose of 25 mg/kg; format: organism-based; design: dose 25 mg/kg
Outline: (§2)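 Nude mice were dosed at 25 mpk, intravenously or orally as the line states, in 20% aqueous hydroxypropyl-β-cyclodextrin or 0.4% aqueous methyl cellulose. Serum was sampled over 24 h. Each time point came from sera of different animals.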

[5] = (§3) Area under curve was determined using 20%aqueous hydroxypropyl-beta-cyclodextrin (HPbetaCD) as vehicle. Compound was administered orally to nude mice at a dose of 25 mg/kg; format: organism-based; design: dose 25 mg/kg
Outline: as §2

[6] = test system: Mus musculus; test: (§4) Bioavailability in mouse (nude) using 20% aqueous hydroxypropyl-beta-cyclodextrin (HPbetaCD) as vehicle 25 mg/kg; format: organism-based
[7] = Maximum concentration (Cmax) using 20%aqueous hydroxypropyl-beta-cyclodextrin (HPbetaCD) as vehicle. compound was administered intravenously to nude mice at a dose of 25 mg/kg; format: ADME, organism-based; design: dose 25 mg/kg, route intravenous; details: mouse, in vivo, iv
Outline: as §2

[8] = Maximum concentration (Cmax) using 20%aqueous hydroxypropyl-beta-cyclodextrin (HPbetaCD) as vehicle. compound was administered orally to nude mice at a dose of 25 mg/kg; format: ADME, organism-based; design: dose 25 mg/kg, route oral; details: mouse, in vivo, po
Outline: as §2

[9] = (§5) Half life was administered by using 20%aqueous hydroxypropyl-beta-cyclodextrin (HPbetaCD) as vehicle to nude mice at a dose of 25mpk,; format: organism-based
[10] = as §4; format: ADME, organism-based; details: nude, in vivo
[11] = Maximum concentration (Cmax) using 0.4% Methyl cellulose (MC) as vehicle. compound was administered orally to nude mice at a dose of 25 mg/kg; format: ADME, organism-based; design: dose 25 mg/kg, route oral; details: mouse, in vivo, po
Outline: as §2

[12] = Area under curve was determined using 0.4% Methyl cellulose (MC) as vehicle. Compound was administered orally to nude mice at a dose of 25 mg/kg; format: ADME, organism-based; design: dose 25 mg/kg, route oral; details: mouse, in vivo, po
Outline: as §2

[13] = as §1; format: ADME, organism-based; design: dose 25 mg/kg, route intravenous; details: mouse, in vivo, iv
Outline: as §2

[14] = as §5; format: ADME, organism-based; details: mouse, in vivo, 25 mg/kg
[15] = as §3; format: ADME, organism-based; design: dose 25 mg/kg, route oral; details: mouse, in vivo, po
Outline: as §2

Structure (SMILES) | IC50 [1] [nM] | IC50 [2] [nM] | IC50 [3] [nM] | Cmax [7] [µM] | Cmax [8] [µM] | further results
CNC(=O)N1CCC(CC(=O)N2CCC([C@H]3c4ncc(Br)cc4CCc4cc(Cl)cc(Br)c43)CC2)CC1 | 100 | – | – | – | – | –
NC(=O)c1cncc(C(=O)N2CCC(CC(=O)N3CCC([C@H]4c5ncc(Br)cc5CCc5cc(Cl)cc(Br)c54)CC3)CC2)c1 | 500 | 21 | 2.2 | – | – | –
O=C(CC1CCN(S(=O)(=O)Cc2ccccc2)CC1)N1CCC([C@H]2c3ncc(Br)cc3CCc3cc(Cl)cc(Br)c32)CC1 | – | 350 | 17.1 | – | – | –
NS(=O)(=O)N1CCC(CC(=O)N2CCC([C@H]3c4ncc(Br)cc4CCc4cc(Cl)cc(Br)c43)CC2)CC1 | 200 | – | – | 30 | 3.6 | AUC [4]: 26100 ng·h/mL; AUC [5]: 5600 ng·h/mL; bioavailability [6]: 22%; T1/2 [9]: 1.5 h
CS(=O)(=O)N1CCC(CC(=O)N2CCC([C@H]3c4ncc(Br)cc4CCc4cc(Cl)cc(Br)c43)CC2)CC1 | – | – | – | 30 | 1.3 | AUC [4]: 9520 ng·h/mL; AUC [5]: 950 ng·h/mL; bioavailability [6]: 10%; T1/2 [9]: 0.53 h
NC(=O)N1CCC(CC(=O)N2CCC([C@H]3c4ncc(Br)cc4CCc4cc(Cl)cc(Br)c43)CC2)CC1 [LONAFARNIB] | 75 | – | – | 20 | 8.84 | bioavailability [10]: 75.8%; Cmax [11]: 16.6 µM; AUC [12]: 41400 ng·h/mL; AUC [13]: 31800 ng·h/mL; half-life [14]: 1.4 h; AUC [15]: 24100 ng·h/mL
O=C(O)c1cncc(C(=O)N2CCC(CC(=O)N3CCC([C@H]4c5ncc(Br)cc5CCc5cc(Cl)cc(Br)c54)CC3)CC2)c1 | > 500 | > 1000 | 0.8 | – | – | –
O=C(CC1CCN(S(=O)(=O)c2ccccc2)CC1)N1CCC([C@H]2c3ncc(Br)cc3CCc3cc(Cl)cc(Br)c32)CC1 | – | – | 76.1 | – | – | –
C[C@H](N)C(=O)N1CCC(CC(=O)N2CCC([C@H]3c4ncc(Br)cc4CCc4cc(Cl)cc(Br)c43)CC2)CC1 | – | 140 | – | – | – | –
NCC(=O)N1CCC(CC(=O)N2CCC([C@H]3c4ncc(Br)cc4CCc4cc(Cl)cc(Br)c43)CC2)CC1 | – | – | – | 80 | 2.92 | AUC [4]: 125000 ng·h/mL; AUC [5]: 5840 ng·h/mL; bioavailability [6]: 4.7%; T1/2 [9]: 1.4 h
O=C(O)CNC(=O)N1CCC(CC(=O)N2CCC([C@H]3c4ncc(Br)cc4CCc4cc(Cl)cc(Br)c43)CC2)CC1 | > 500 | – | – | – | – | –
C[C@@H](N)C(=O)N1CCC(CC(=O)N2CCC([C@H]3c4ncc(Br)cc4CCc4cc(Cl)cc(Br)c43)CC2)CC1 | 200 | 39 | 7.9 | – | – | –
CCN(CC)C(=O)CN1CCC(CC(=O)N2CCC([C@H]3c4ncc(Br)cc4CCc4cc(Cl)cc(Br)c43)CC2)CC1 | 300 | 40 | – | – | – | –
